pEC50, pIC50: −log10 of the molar value. Activity calls are given as the source filed them. The rule behind the calls is not given here.
How the values were obtained:
HT-1080 [1] = assay: Antiproliferative activity against human HT-1080 cells assessed as inhibition of cell growth incubated for 24 hrs by CCK-8 assay; type: functional, cell-based; details: for pIC50: HT-1080, 24 h
In short: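 HT1080 cells exposed to compound for 24 h; viability read by CCK-8; IC50 from growth inhibition.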

[2] = target: Protein cereblon/Phospholipid hydroperoxide glutathione peroxidase GPX4 (Homo sapiens, UniProt P36969+Q96SW2); assay: PROTAC activity at CRBN/GPX4 (unknown origin); type: protein assay
[3] = target: T1, von Hippel-Lindau disease tumor suppressor/Phospholipid hydroperoxide glutathione peroxidase GPX4 (Homo sapiens) (UniProt P40337+P36969); assay: (§1) PROTAC activity at VHL/GPX4 in human HT-1080 cells assessed as induction of protein degradation by Western blot analysis; type: cell-based
[4] = target: von Hippel-Lindau disease tumor suppressor/Phospholipid hydroperoxide glutathione peroxidase GPX4 (Homo sapiens, UniProt P36969+P40337); assay: as §1; type: cell-based
[5] = target: T1, von Hippel-Lindau disease tumor suppressor/Phospholipid hydroperoxide glutathione peroxidase GPX4 (Homo sapiens); assay: PROTAC activity at VHL/GPX4 in human HT-1080 cells assessed as induction of protein degradation by measuring maximal degradation at 0.06 to 5 uM by Western blot analysis relative to control; type: cell-based; details: dose 0.06-5 µM
[6] = target: T1, von Hippel-Lindau disease tumor suppressor/Phospholipid hydroperoxide glutathione peroxidase GPX4 (Homo sapiens); assay: PROTAC activity at VHL/GPX4 in human HT-1080 cells assessed as induction of protein degradation at 0.2 uM measured after 6 hrs by Western blot analysis relative to control; type: cell-based
In short: (§2)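 Time course in HT1080 cells at 0.2 μM compound. GPX4 detected by Western blot. Band density was quantified by gray-scale densitometry and normalized to GAPDH.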

[7] = target: T1, von Hippel-Lindau disease tumor suppressor/Phospholipid hydroperoxide glutathione peroxidase GPX4 (Homo sapiens); assay: PROTAC activity at VHL/GPX4 in human HT-1080 cells assessed as induction of protein degradation at 0.2 uM measured after 12 hrs by Western blot analysis relative to control; type: cell-based; in short: as §2
[8] = target: T1, von Hippel-Lindau disease tumor suppressor/Phospholipid hydroperoxide glutathione peroxidase GPX4 (Homo sapiens); assay: PROTAC activity at VHL/GPX4 in human HT-1080 cells assessed as induction of protein degradation at 0.2 uM measured for 24 hrs by Western blot analysis; type: cell-based; in short: as §2
[9] = target: T1, von Hippel-Lindau disease tumor suppressor/Phospholipid hydroperoxide glutathione peroxidase GPX4 (Homo sapiens); assay: PROTAC activity at VHL/GPX4 in human HT-1080 cells assessed as induction of protein degradation at 0.2 uM incubated for 12 hrs in presence of MG132 and chloroquine by Western blot analysis; type: cell-based
In short: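 HT1080 cells treated 12 h with degrader alongside MG132 (0.3 μM) and chloroquine (50 μM); chloroquine given as pretreatment. GPX4 detected by Western blot, band density quantified by gray-scale analysis.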

HT-1080 [10] = assay: Induction of ROS accumulation in human HT-1080 cells incubated for 12 hrs by DCFH-DA staining based flow cytometry analysis; type: functional, cell-based; details: dose 0.25-1 µM
In short: (§3)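 HT1080 cells loaded with 10 μM DCFH-DA, then treated 12 h with compound at various concentrations; intracellular ROS measured by flow cytometry. For the rescue arm, cells were pretreated 2 h with ferroptosis inhibitor Fer-1 (5 μM) and kept in its presence.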

HT-1080 [11] = assay: Induction of ROS accumulation in human HT-1080 cells at 1 uM pretreated with ferroptosis inhibitor, Fer-1 for 2 hrs followed by compound addition and further incubated for 12 hrs by DCFH-DA staining based flow cytometry analysis; type: functional, cell-based; in short: as §3

T1 sequence (P36969 whole entry, looked up): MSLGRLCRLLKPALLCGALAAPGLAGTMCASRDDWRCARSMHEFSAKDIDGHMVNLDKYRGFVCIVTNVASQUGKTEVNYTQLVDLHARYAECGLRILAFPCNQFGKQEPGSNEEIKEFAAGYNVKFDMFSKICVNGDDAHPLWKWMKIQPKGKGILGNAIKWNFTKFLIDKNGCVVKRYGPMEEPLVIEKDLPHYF
T1 sequence (P40337 whole entry, looked up): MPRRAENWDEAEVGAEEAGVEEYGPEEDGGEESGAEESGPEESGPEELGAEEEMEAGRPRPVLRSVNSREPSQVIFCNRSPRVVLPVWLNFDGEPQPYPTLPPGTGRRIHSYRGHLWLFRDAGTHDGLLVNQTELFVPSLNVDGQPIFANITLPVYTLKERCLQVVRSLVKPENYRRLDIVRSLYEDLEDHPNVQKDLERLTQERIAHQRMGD
Chain of von Hippel-Lindau disease tumor suppressor/Phospholipid hydroperoxide glutathione peroxidase GPX4 (P40337 whole entry): as the sequence (P40337 whole entry, looked up) above
Chain of von Hippel-Lindau disease tumor suppressor/Phospholipid hydroperoxide glutathione peroxidase GPX4 (P36969 whole entry): as the sequence (P36969 whole entry, looked up) above
Chain of Protein cereblon/Phospholipid hydroperoxide glutathione peroxidase GPX4 (Q96SW2 whole entry): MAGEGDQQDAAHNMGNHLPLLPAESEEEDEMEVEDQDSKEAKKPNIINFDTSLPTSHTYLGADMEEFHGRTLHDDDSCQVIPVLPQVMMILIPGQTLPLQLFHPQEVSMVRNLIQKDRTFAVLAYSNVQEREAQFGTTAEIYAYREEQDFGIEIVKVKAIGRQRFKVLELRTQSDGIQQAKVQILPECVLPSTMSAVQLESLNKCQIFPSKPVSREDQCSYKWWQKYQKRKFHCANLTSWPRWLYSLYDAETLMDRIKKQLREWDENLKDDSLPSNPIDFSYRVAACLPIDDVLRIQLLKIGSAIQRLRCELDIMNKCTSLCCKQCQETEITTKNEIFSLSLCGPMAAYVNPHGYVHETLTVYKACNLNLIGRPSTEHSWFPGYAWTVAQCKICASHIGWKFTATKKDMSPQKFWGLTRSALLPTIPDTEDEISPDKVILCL
Chain of Protein cereblon/Phospholipid hydroperoxide glutathione peroxidase GPX4 (P36969 whole entry): as the sequence (P36969 whole entry, looked up) above

Q: With Cc1onc(C(=O)N2CCN(C(c3ccc(Cl)cc3)c3ccc(Cl)cc3)CC2)c1[N+](=O)[O-] as the compound, how does the pIC50 (HT-1080 [1]) read?
A: 6.82

Q: With Cc1ncsc1-c1ccc(CNC(=O)[C@@H]2C[C@@H](O)CN2C(=O)[C@@H](NC(=O)CCCOc2ccc(C(c3ccc(Cl)cc3)N3CCN(C(=O)c4noc(C)c4[N+](=O)[O-])CC3)cc2)C(C)(C)C)cc1 (stereo not given in full) as the compound, how does the inhibition (HT-1080 [1]) read?
A: inactive

Q: With Cc1ncsc1-c1ccc(CNC(=O)[C@@H]2C[C@@H](O)CN2C(=O)[C@@H](NC(=O)COCCOCCOc2ccc(C(c3ccc(Cl)cc3)N3CCN(C(=O)c4noc(C)c4[N+](=O)[O-])CC3)cc2)C(C)(C)C)cc1 (stereo not given in full) as the compound, how does the pIC50 (HT-1080 [1]) read?
A: 5.68

Q: With Cc1ncsc1-c1ccc(CNC(=O)[C@@H]2C[C@@H](O)CN2C(=O)[C@@H](NC(=O)COCCOCCOCCOc2ccc(C(c3ccc(Cl)cc3)N3CCN(C(=O)c4noc(C)c4[N+](=O)[O-])CC3)cc2)C(C)(C)C)cc1 (stereo not given in full) as the compound, how does the pIC50 (HT-1080 [1]) read?
A: 5.49

Q: How did the pIC50 (HT-1080 [1]) turn out when Cc1ncsc1-c1ccc(CNC(=O)[C@@H]2C[C@@H](O)CN2C(=O)[C@@H](NC(=O)CCCCCCCOc2ccc(C(c3ccc(Cl)cc3)N3CCN(C(=O)c4noc(C)c4[N+](=O)[O-])CC3)cc2)C(C)(C)C)cc1 (stereo not given in full) was run?
A: 5.77

Q: Cc1ncsc1-c1ccc(CNC(=O)[C@@H]2C[C@@H](O)CN2C(=O)[C@@H](NC(=O)CCCCOc2ccc(C(c3ccc(Cl)cc3)N3CCN(C(=O)c4noc(C)c4[N+](=O)[O-])CC3)cc2)C(C)(C)C)cc1 (stereo not given in full) was tested. Which pIC50 (HT-1080 [1]) did it give?
A: 5.81

Q: With Cc1ncsc1-c1ccc(CNC(=O)[C@@H]2C[C@@H](O)CN2C(=O)[C@@H](NC2CC3(CCN(C(=O)COc4ccc(C(c5ccc(Cl)cc5)N5CCN(C(=O)c6noc(C)c6[N+](=O)[O-])CC5)cc4)CC3)C2)C(C)(C)C)cc1 (stereo not given in full) as the compound, how does the pIC50 (HT-1080 [1]) read?
A: 5.87

Q: How did the pIC50 (HT-1080 [1]) turn out when Cc1ncsc1-c1ccc(CNC(=O)[C@@H]2C[C@@H](O)CN2C(=O)[C@@H](NC(=O)CCCCCCCCCCOc2ccc(C(c3ccc(Cl)cc3)N3CCN(C(=O)c4noc(C)c4[N+](=O)[O-])CC3)cc2)C(C)(C)C)cc1 (stereo not given in full) was run?
A: 6.05

Q: With O=C1CCC(N2C(=O)c3cccc(NCCOCCOCCOCCn4cc(COc5ccc(N(C(=O)CCl)C(C(=O)NCCc6ccccc6)c6cccs6)cc5Cl)nn4)c3C2=O)C(=O)N1 (stereo not given) as the compound, how does the pEC50 [2] read?
A: 6.70

Q: With Cc1ncsc1-c1ccc(CNC(=O)[C@@H]2C[C@@H](O)CN2C(=O)[C@@H](NC(=O)CCCCCOc2ccc(C(c3ccc(Cl)cc3)N3CCN(C(=O)c4noc(C)c4[N+](=O)[O-])CC3)cc2)C(C)(C)C)cc1 (stereo not given in full) as the compound, how does the pIC50 (HT-1080 [1]) read?
A: 5.64

Q: How did the pIC50 (HT-1080 [1]) turn out when Cc1ncsc1-c1ccc(CNC(=O)[C@@H]2C[C@@H](O)CN2C(=O)[C@@H](NC(=O)CCCCCCOc2ccc(C(c3ccc(Cl)cc3)N3CCN(C(=O)c4noc(C)c4[N+](=O)[O-])CC3)cc2)C(C)(C)C)cc1 (stereo not given in full) was run?
A: 5.87

Q: Cc1ncsc1-c1ccc([C@H](C)NC(=O)[C@@H]2C[C@@H](O)CN2C(=O)[C@@H](NC(=O)CCCCCCCCCOc2ccc(C(c3ccc(Cl)cc3)N3CCN(C(=O)c4noc(C)c4[N+](=O)[O-])CC3)cc2)C(C)(C)C)cc1 (stereo not given in full) was tested. Which pIC50 (HT-1080 [1]) did it give?
A: 5.92

Q: How did the pIC50 (HT-1080 [1]) turn out when Cc1ncsc1-c1ccc(CNC(=O)[C@@H]2C[C@@H](O)CN2C(=O)[C@@H](NC(=O)COCCOc2ccc(C(c3ccc(Cl)cc3)N3CCN(C(=O)c4noc(C)c4[N+](=O)[O-])CC3)cc2)C(C)(C)C)cc1 (stereo not given in full) was run?
A: 5.74

Q: Cc1ncsc1-c1ccc(CNC(=O)[C@@H]2C[C@@H](O)CN2C(=O)[C@@H](NC(=O)CCCCCCCCOc2ccc(C(c3ccc(Cl)cc3)N3CCN(C(=O)c4noc(C)c4[N+](=O)[O-])CC3)cc2)C(C)(C)C)cc1 (stereo not given in full) was tested. Which pIC50 (HT-1080 [1]) did it give?
A: 6.12

Q: Cc1ncsc1-c1ccc(CNC(=O)[C@@H]2C[C@@H](O)CN2C(=O)[C@@H](NC(=O)CCOc2ccc(C(c3ccc(Cl)cc3)N3CCN(C(=O)c4noc(C)c4[N+](=O)[O-])CC3)cc2)C(C)(C)C)cc1 (stereo not given in full) was tested. Which pIC50 (HT-1080 [1]) did it give?
A: 5.66

Q: How did the pIC50 (HT-1080 [1]) turn out when Cc1ncsc1-c1ccc(CNC(=O)[C@@H]2C[C@@H](O)CN2C(=O)[C@@H](NC(=O)C2CCN(CC3CCN(C(=O)COc4ccc(C(c5ccc(Cl)cc5)N5CCN(C(=O)c6noc(C)c6[N+](=O)[O-])CC5)cc4)CC3)CC2)C(C)(C)C)cc1 (stereo not given in full) was run?
A: 5.35

Q: Which results are given for Cc1ncsc1-c1ccc(CNC(=O)[C@@H]2C[C@@H](O)CN2C(=O)[C@@H](NC(=O)CCCCCCCCCOc2ccc(C(c3ccc(Cl)cc3)N3CCN(C(=O)c4noc(C)c4[N+](=O)[O-])CC3)cc2)C(C)(C)C)cc1 (stereo not given in full)?
A: pIC50 (HT-1080 [1]): 6.36; Activity [3]: Dose-Dependent Effect; pEC50 [4]: 6.87; Emax [5]: 86%; Activity [6]: 50%; Activity [7]: > 80%; Activity [8]: Active; Activity [9]: inactive; Activity (HT-1080 [10]): Dose-Dependent Effect; Activity (HT-1080 [11]): inactive

Q: Cc1ncsc1-c1ccc(CNC(=O)[C@@H]2C[C@@H](O)CN2C(=O)[C@@H](NC(=O)CN2CCN(CC3CCN(C(=O)COc4ccc(C(c5ccc(Cl)cc5)N5CCN(C(=O)c6noc(C)c6[N+](=O)[O-])CC5)cc4)CC3)CC2)C(C)(C)C)cc1 (stereo not given in full) was tested. Which pIC50 (HT-1080 [1]) did it give?
A: 5.32

Q: Cc1ncsc1-c1ccc(CNC(=O)[C@@H]2C[C@@H](O)CN2C(=O)[C@@H](NC(=O)CCCCCCCCCCCOc2ccc(C(c3ccc(Cl)cc3)N3CCN(C(=O)c4noc(C)c4[N+](=O)[O-])CC3)cc2)C(C)(C)C)cc1 (stereo not given in full) was tested. Which pIC50 (HT-1080 [1]) did it give?
A: 5.63

Q: With Cc1ncsc1-c1ccc(CNC(=O)[C@@H]2C[C@@H](O)CN2C(=O)[C@@H](NC(=O)COCCOCCOCCOCCOc2ccc(C(c3ccc(Cl)cc3)N3CCN(C(=O)c4noc(C)c4[N+](=O)[O-])CC3)cc2)C(C)(C)C)cc1 (stereo not given in full) as the compound, how does the pIC50 (HT-1080 [1]) read?
A: 5.32

Q: With Cc1ncsc1-c1ccc(CNC(=O)[C@@H]2C[C@@H](O)CN2C(=O)[C@@H](NC(=O)COc2ccc(C(c3ccc(Cl)cc3)N3CCN(C(=O)c4noc(C)c4[N+](=O)[O-])CC3)cc2)C(C)(C)C)cc1 (stereo not given in full) as the compound, how does the pIC50 (HT-1080 [1]) read?
A: 5.67
